Here are results for 4 molecules from ChEMBL document CHEMBL3877317, “Quinazolinone derivatives: Synthesis and comparison of inhibitory mechanisms on α-glucosidase” (Bioorg Med Chem, 2017).

The source made the active and inactive calls. The calls are words filed in the database; no cut-off is given here.

The subject of assay [1] is Saccharomyces cerevisiae. Description: Reversible inhibition of Saccharomyces cerevisiae alpha-glucosidase type 1 at 8 to 24 uM using p-nitro-phenyl-alpha-D-glucopyranoside as substrate preincubated for 10 mins followed by substrate addition measured after 5 mins every 10 secs.
Assay [2] has as its system Saccharomyces cerevisiae. The experiment in a line: Binding affinity to Saccharomyces cerevisiae alpha-glucosidase type 1 at 25 degC by fluorescence spectrophotometric method.
Assay [3] relates to Saccharomyces cerevisiae. Description: Binding affinity to Saccharomyces cerevisiae alpha-glucosidase type 1 assessed as quenching velocity constant of biomolecular reaction at 25 degC by fluorescence spectrophotometric method. The procedure, abridged:
(§1)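 Fluorescence quenching: enzyme (0.1 mg/mL, 50 µL) mixed with sample at varied concentrations in 0.1 mM sodium phosphate buffer, 25 °C. Excitation 280 nm, emission scanned 300-500 nm. F0/F plotted against [Q] and fitted to the Stern-Volmer equation (F0/F = 1 + Kqτ0[Q] = 1 + Ksv[Q]) to give Ksv and Kq.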

Assay [4] in a line: Inhibition of Saccharomyces cerevisiae alpha-glucosidase type 1 using p-nitro-phenyl-alpha-D-glucopyranoside as substrate preincubated for 10 mins followed by substrate addition measured after 5 mins every 10 secs. The procedure, abridged:
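Enzyme (7 U/mL, 50 µL) with sample at varied concentrations, then 5 mM pNPG (200 µL) in 0.1 M potassium phosphate pH 6.8. A405 read every 10 s at ambient temperature. Relative activity = slope with inhibitor / slope without × 100. Acarbose as positive control.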

A short description of assay [5]: Non-competitive inhibition of Saccharomyces cerevisiae alpha-glucosidase type 1 using p-nitro-phenyl-alpha-D-glucopyranoside as substrate preincubated for 10 mins followed by substrate addition measured after 5 mins every 10 secs by Lineweaver-Burk plot analysis. Summed up:
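Same pNPG assay (0.1 M potassium phosphate pH 6.8, A405 every 10 s, ambient temperature), inhibitor 0-24 µM (or 0-16 µM). Inhibition type assigned from Lineweaver-Burk plots. KI taken from the secondary plot.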

In assay [6] the test system is Saccharomyces cerevisiae. The experiment in a line: Binding affinity to Saccharomyces cerevisiae alpha-glucosidase type 1 assessed as Stern-Volmer quenching constant at 25 degC by fluorescence spectrophotometric method. The procedure, abridged:
as §1

Assay [7] concerns Saccharomyces cerevisiae. The experiment in a line: Binding affinity to Saccharomyces cerevisiae alpha-glucosidase type 1 assessed as fluorescence quenching by measuring relative fluorescence intensity at 50 uM by fluorescence spectrophotometric method. The procedure, abridged:
(§2)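 Intrinsic enzyme fluorescence (peak 330 nm) recorded with excitation 280 nm, emission 300-500 nm, 25 °C. Enzyme 0.1 mg/mL in 0.1 mM sodium phosphate buffer; compound series 0-50 µM or 0-60 µM. Relative intensity expressed as F/F0 against enzyme alone.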

In assay [8] the test system is Saccharomyces cerevisiae. The experiment in a line: Binding affinity to Saccharomyces cerevisiae alpha-glucosidase type 1 assessed as fluorescence quenching by measuring relative fluorescence intensity at 60 uM by fluorescence spectrophotometric method. Summed up: as §2

In the case of `O=c1[nH]c(-c2ccc(Cl)cc2)nc2ccccc12`, the inhibition entry in assay [1] was “Active”. The molecule further came in with a K in assay [2] of 1.78 ×10⁴ L/mol. In addition, the Kq in assay [3] turned out to be 3.1 ×10¹² L/mol.s. Besides, in assay [4], the IC50 stood at 12.5 µM. In addition, the Ki in assay [5] turned out to be 9.1 µM. In addition, the KSV in assay [6] came to 3.1 ×10⁴ L/mol. For the same molecule, in assay [7], the Activity stood at 39.3%.
Molecule `Oc1nc(-c2ccc(F)cc2)nc2ccccc12` showed an IC50 in assay [4] of more than 57.2 µM.
Same read-out and setting: the value for `C[C@H]1O[C@H](O[C@H]2[C@H](O)[C@@H](O)[C@@H](O[C@H]3[C@H](O)[C@@H](O)C(O)O[C@@H]3CO)O[C@@H]2CO)[C@H](O)[C@@H](O)[C@@H]1N[C@H]1C=C(CO)[C@@H](O)[C@H](O)[C@H]1O` (stereo partly specified) [ACARBOSE] was 475 µM.
As for `O=c1[nH]c(-c2ccc(Br)cc2)nc2ccccc12`, the inhibition entry in assay [1] is “Active”. For the same molecule, the K in assay [2] was found to be 1.25 ×10⁴ L/mol. The Kq in assay [3] is 7.26 ×10¹¹ L/mol.s. Moreover, in assay [4], it took 15.6 µM to reach half-maximal inhibition (IC50). Further, the Ki in assay [5] was found to be 10.6 µM. Besides, the KSV in assay [6] is 7.26 ×10³ L/mol. For the same molecule, in assay [8], the Activity was 69.3%.
